Data taken from ChEMBL document CHEMBL1165943, “Design and synthesis of new anticancer pyrimidines with multiple-kinase inhibitory effect” (Bioorg Med Chem, 2010).

How the values were obtained:
Type in all cases: functional
CCRF-CEM = test: Cytotoxicity against human CCRF-CEM cells assessed as cell growth at 10 uM; details: for growth at 10 µM: Homo sapiens, CCRF-CEM, read-out: Activity
Procedure, shortened: (§1)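 Single-concentration screen at 10 μM across the 60-cell-line panel (nine tissue types); growth percentage recorded per cell line, with inhibition taken as 100 minus growth percentage.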

[1] = Cytotoxicity against human […] cells assessed as cell growth at 10 uM; details: for growth at 10 µM: Homo sapiens, RPMI8266, read-out: Activity
Procedure, shortened: (§2)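 Single-dose screen at 10 μM across the 60-cell-line panel. Cells grown in RPMI 1640 with 5% FBS and 2 mM L-glutamine, seeded at 5,000–40,000 cells/well according to doubling time, and treated 24 h later. Exposure lasted 48 h at 37 °C, 5% CO₂. Adherent cells were fixed with cold TCA, suspension cells were fixed settled, and both were stained with SRB and read at 515 nm. Growth % was recorded, with inhibition % = 100 − growth %.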

A549 = test: Cytotoxicity against human A549 cells assessed as cell growth at 10 uM; details: for growth at 10 µM: Homo sapiens, A549, read-out: Activity; procedure, shortened: as §1
HOP-92 = test: Cytotoxicity against human HOP92 cells assessed as cell growth at 10 uM; details: for growth at 10 µM: Homo sapiens, HOP-92, read-out: Activity; procedure, shortened: as §1
NCI-H226 = test: Cytotoxicity against human NCI-H226 cells assessed as cell growth at 10 uM; details: for growth at 10 µM: Homo sapiens, NCI-H226, read-out: Activity; procedure, shortened: as §2
NCI-H23 = test: Cytotoxicity against human NCI-H23 cells assessed as cell growth at 10 uM; details: for growth at 10 µM: Homo sapiens, NCI-H23, read-out: Activity; procedure, shortened: as §2
COLO 205 = test: Cytotoxicity against human COLO205 cells assessed as cell growth at 10 uM; details: for growth at 10 µM: Homo sapiens, COLO 205, read-out: Activity; procedure, shortened: as §1
SNB-19 = test: Cytotoxicity against human SNB19 cells assessed as cell growth at 10 uM; details: read-out: Activity; procedure, shortened: as §2
LOX IMVI = test: Cytotoxicity against human LOXIMVI cells assessed as cell growth at 10 uM; details: for growth at 10 µM: Homo sapiens, LOX IMVI, read-out: Activity; procedure, shortened: as §2
MDA-MB-435 = test: Cytotoxicity against human MDA-MB-435 cells assessed as cell growth at 10 uM; details: read-out: Activity; procedure, shortened: as §2
UACC-257 = test: Cytotoxicity against human UACC257 cells assessed as cell growth at 10 uM; details: for growth at 10 µM: Homo sapiens, UACC-257, read-out: Activity; procedure, shortened: as §2
UACC-62 = test: Cytotoxicity against human UACC62 cells assessed as cell growth at 10 uM; details: for growth at 10 µM: Homo sapiens, UACC-62, read-out: Activity; procedure, shortened: as §2
OVCAR-5 = test: Cytotoxicity against human OVCAR5 cells assessed as cell growth at 10 uM; details: for growth at 10 µM: Homo sapiens, OVCAR-5, read-out: Activity; procedure, shortened: as §2
786-0 = test: Cytotoxicity against human 786-0 cells assessed as cell growth at 10 uM; details: for growth at 10 µM: Homo sapiens, 786-0, read-out: Activity; procedure, shortened: as §1
A498 = test: Cytotoxicity against human A498 cells assessed as cell growth at 10 uM; details: for growth at 10 µM: Homo sapiens, A498, read-out: Activity; procedure, shortened: as §1
RXF 393 = test: Cytotoxicity against human RXF393 cells assessed as cell growth at 10 uM; details: for growth at 10 µM: Homo sapiens, RXF 393, read-out: Activity; procedure, shortened: as §2
SN12C = test: Cytotoxicity against human SN12C cells assessed as cell growth at 10 uM; details: for growth at 10 µM: Homo sapiens, SN12C, read-out: Activity; procedure, shortened: as §2
PC-3 = test: Cytotoxicity against human PC3 cells assessed as cell growth at 10 uM; details: for growth at 10 µM: Homo sapiens, PC-3, read-out: Activity; procedure, shortened: as §2
MCF7 = test: Cytotoxicity against human MCF7 cells assessed as cell growth at 10 uM; details: for growth at 10 µM: Homo sapiens, MCF7, read-out: Activity; procedure, shortened: as §2
MDA-MB-231 = test: Cytotoxicity against human MDA-MB-231 cells assessed as cell growth at 10 uM; details: for growth at 10 µM: Homo sapiens, MDA-MB-231, read-out: Activity; procedure, shortened: as §2
[2] = Cytotoxicity against human Hs 578T cells assessed as cell growth at 10 uM; details: read-out: Activity; procedure, shortened: as §1
BT-549 = test: Cytotoxicity against human BT549 cells assessed as cell growth at 10 uM; details: for growth at 10 µM: Homo sapiens, BT-549, read-out: Activity; procedure, shortened: as §1
[3] = Growth inhibition of human NCI60 cells at 10 uM after 48 hrs by sulforhodamine B assay relative to control; details: for inhibition of growth at 10 µM: Homo sapiens, NCI60, 48 h, read-out: GI
Procedure, shortened: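 Single 10 µM dose across the 60-line panel for 48 h, with the same culture, TCA fixation and SRB 515 nm read-out. Inhibition % = 100 − growth %, given as the mean over the 60 cell lines.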

FC(F)(F)c1cc(Nc2nccc(-c3ccc(-c4ccccc4)nc3)n2)cc(C(F)(F)F)c1
growth at 10 µM (CCRF-CEM): 89.7% | growth at 10 µM [1]: 96.2% | growth at 10 µM (A549): 97.3% | growth at 10 µM (HOP-92): 89.7% | growth at 10 µM (NCI-H226): 115% | growth at 10 µM (NCI-H23): 98.5% | growth at 10 µM (COLO 205): 95.6% | growth at 10 µM (SNB-19): 109% | growth at 10 µM (LOX IMVI): 98.8% | growth at 10 µM (MDA-MB-435): 109% | growth at 10 µM (UACC-257): 113% | growth at 10 µM (UACC-62): 85.3% | growth at 10 µM (OVCAR-5): 111% | growth at 10 µM (786-0): 101% | growth at 10 µM (A498): 110% | growth at 10 µM (RXF 393): 143% | growth at 10 µM (SN12C): 86.1% | growth at 10 µM (PC-3): 90.3% | growth at 10 µM (MCF7): 83.2% | growth at 10 µM (MDA-MB-231): 87.3% | growth at 10 µM [2]: 94.8% | growth at 10 µM (BT-549): 106% | inhibition of growth at 10 µM [3]: 0.49%

CC(=O)c1ccccc1-c1ccc(-c2ccnc(NC(=O)Nc3cc(C(F)(F)F)cc(C(F)(F)F)c3)n2)cn1
growth at 10 µM (CCRF-CEM): 79.3% | Activity [1]: 98.17% | growth at 10 µM (A549): 86.8% | growth at 10 µM (HOP-92): 89.9% | growth at 10 µM (NCI-H226): 98.6% | growth at 10 µM (NCI-H23): 99.8% | growth at 10 µM (COLO 205): 90.9% | growth at 10 µM (SNB-19): 91.5% | Activity (LOX IMVI): 65.57% | growth at 10 µM (MDA-MB-435): 98.1% | Activity (UACC-257): 92.59% | Activity (UACC-62): 92.88% | Activity (OVCAR-5): 113.85% | Activity (786-0): 93.55% | Activity (A498): 106.93% | Activity (RXF 393): 104.4% | Activity (SN12C): 96.07% | Activity (PC-3): 74.12% | Activity (MCF7): 75.33% | Activity (MDA-MB-231): 83.21% | Activity (BT-549): 90.06% | inhibition of growth at 10 µM [3]: 11.3%

CC(=O)c1ccccc1-c1ccc(-c2ccnc(NC(=O)Nc3cc(C(F)(F)F)cc(C(F)(F)F)c3)n2)cn1.Cl
Activity (CCRF-CEM): 88.36% | Activity [1]: 75.92% | Activity (A549): 93.55% | Activity (HOP-92): 101% | Activity (NCI-H226): 103.94% | Activity (NCI-H23): 84.35% | Activity (COLO 205): 88.27% | Activity (LOX IMVI): 94.42% | growth at 10 µM (UACC-257): 102% | growth at 10 µM (UACC-62): 94.3% | Activity (OVCAR-5): 81.55% | growth at 10 µM (786-0): 79.5% | growth at 10 µM (A498): 113% | Activity (RXF 393): 130.46% | growth at 10 µM (SN12C): 88.4% | growth at 10 µM (PC-3): 89.9% | growth at 10 µM (MCF7): 89.8% | growth at 10 µM (MDA-MB-231): 83.7% | Activity (BT-549): 63.01% | growth inhibition (GI) [3]: 9.74%

c1ccc(-c2ccc(-c3ccnc(Nc4ccc(N(c5ccccc5)c5ccccc5)cc4)n3)cn2)cc1
growth at 10 µM (CCRF-CEM): 73.1% | growth at 10 µM [1]: 110% | growth at 10 µM (A549): 77.1% | growth at 10 µM (HOP-92): 151% | growth at 10 µM (NCI-H226): 115% | growth at 10 µM (NCI-H23): 145% | growth at 10 µM (COLO 205): 116% | growth at 10 µM (SNB-19): 135% | growth at 10 µM (LOX IMVI): 131% | growth at 10 µM (MDA-MB-435): 98.5% | growth at 10 µM (UACC-257): 106% | growth at 10 µM (UACC-62): 96.9% | growth at 10 µM (OVCAR-5): 106% | growth at 10 µM (786-0): 71.5% | growth at 10 µM (A498): 96.2% | growth at 10 µM (RXF 393): 99.4% | growth at 10 µM (PC-3): 87.1% | growth at 10 µM (MCF7): 96.6% | growth at 10 µM (MDA-MB-231): 123% | growth at 10 µM [2]: 76.8% | growth at 10 µM (BT-549): 102% | inhibition of growth at 10 µM [3]: 0.97%

CC(=O)c1ccc(-c2ccc(-c3ccnc(Nc4cc(C(F)(F)F)cc(C(F)(F)F)c4)n3)cn2)cc1
growth at 10 µM (CCRF-CEM): 99.4% | growth at 10 µM [1]: 97.8% | growth at 10 µM (A549): 104% | growth at 10 µM (HOP-92): 103% | growth at 10 µM (NCI-H226): 100% | growth at 10 µM (NCI-H23): 96.5% | growth at 10 µM (COLO 205): 110% | growth at 10 µM (SNB-19): 110% | growth at 10 µM (LOX IMVI): 97.8% | growth at 10 µM (MDA-MB-435): 115% | growth at 10 µM (UACC-257): 102% | growth at 10 µM (UACC-62): 104% | growth at 10 µM (OVCAR-5): 109% | growth at 10 µM (786-0): 105% | growth at 10 µM (A498): 97.4% | growth at 10 µM (RXF 393): 113% | growth at 10 µM (SN12C): 93.6% | growth at 10 µM (PC-3): 89.8% | growth at 10 µM (MCF7): 90.8% | growth at 10 µM (MDA-MB-231): 98.2% | growth at 10 µM [2]: 110% | growth at 10 µM (BT-549): 99.8% | inhibition of growth at 10 µM [3]: -2.21%
